Test results reported in ChEMBL document CHEMBL4038304, “Chiral Indolylarylsulfone Non-Nucleoside Reverse Transcriptase Inhibitors as New Potent and Broad Spectrum Anti-HIV-1 Agents” (J Med Chem, 2017).

Assays:
[1] = test system: Human immunodeficiency virus 1; test: Antiviral activity against HIV1 harboring reverse transcriptase Y181C mutant infected in human […] cells assessed as protection against virus-induced cytopathic effect measured on day 5 post infection by MTT assay; type: functional, cell-based; conditions: Human immunodeficiency virus 1, 120 h
[2] = test system: Human immunodeficiency virus 1; test: Antiviral activity against HIV1 NL4-3 infected in human […] cells assessed as protection against virus-induced cytopathic effect measured on day 5 post infection by MTT assay; type: functional, cell-based; conditions: Human immunodeficiency virus 1, NL4-3, 120 h
Summary of the method: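 Values are means of two to three independent experiments, each run in triplicate. The lowest detectable concentration is reported where activity fell below the assay limit.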

[3] = Selectivity index, ratio of CC50 for human MT4 cells to EC50 for HIV1 NL4-3 infected in human MT4 cells; type: toxicity, cell-based; conditions: read-out: Ratio CC50/EC50
Summary of the method: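 SI computed as CC50/EC50, using the MTT-based CC50 in uninfected MT-4 cells and the MTT-based EC50 against HIV-1 NL4-3-induced cell death in MT-4 cells. Experiments were run in triplicate, two to three times.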

[4] = test system: Human immunodeficiency virus 1; test: Ratio of EC50 for HIV-1 harboring reverse transcriptase K103N mutant infected in human MT4 cells to EC50 for HIV1 NL4-3 infected in human MT4 cells; type: functional
Summary of the method: (§1)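 Fold change calculated as EC50 against the stated resistant mutant HIV-1 strain divided by EC50 against wild-type NL4-3. Both EC50s come from MTT read-out of virus-induced death in MT-4 cells, mean of two to three independent experiments each in triplicate.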

[5] = test system: Human immunodeficiency virus 1; test: Ratio of EC50 for HIV-1 harboring reverse transcriptase K103N/[…] double mutant infected in human MT4 cells to EC50 for HIV1 NL4-3 infected in human MT4 cells; type: functional; summary of the method: as §1
[6] = test system: Human immunodeficiency virus 1; test: Antiviral activity against HIV1 harboring reverse transcriptase K103N /[…] double mutant infected in human […] cells assessed as protection against virus-induced cytopathic effect measured on day 5 post infection by MTT assay; type: functional, cell-based; conditions: Human immunodeficiency virus 1, 120 h
[7] = test system: Human immunodeficiency virus 1; test: Antiviral activity against HIV1 harboring reverse transcriptase K103N mutant infected in human […] cells assessed as protection against virus-induced cytopathic effect measured on day 5 post infection by MTT assay; type: functional, cell-based; conditions: Human immunodeficiency virus 1, 120 h
[8] = test system: Human immunodeficiency virus 1; test: Ratio of EC50 for HIV-1 harboring reverse transcriptase Y188L mutant infected in human MT4 cells to EC50 for HIV1 NL4-3 infected in human MT4 cells; type: functional; summary of the method: as §1
[9] = test system: Human immunodeficiency virus 1; test: Antiviral activity against HIV1 harboring reverse transcriptase Y188L mutant infected in human […] cells assessed as protection against virus-induced cytopathic effect measured on day 5 post infection by MTT assay; type: functional, cell-based; conditions: Human immunodeficiency virus 1, 120 h
[10] = test system: Human immunodeficiency virus 1; test: Ratio of EC50 for HIV-1 harboring reverse transcriptase Y181C mutant infected in human MT4 cells to EC50 for HIV1 NL4-3 infected in human MT4 cells; type: functional; summary of the method: as §1
[11] = Cytotoxicity against human MT4 cells assessed as cell viability by MTT assay; type: cell-based
Summary of the method: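 Uninfected MT-4 cells scored for viability by MTT. […] Values are means of two to three independent experiments, each run in triplicate.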

SMILES	EC50 [1] [nM]	EC50 [2] [nM]	selectivity ratio [3]	Ratio EC50 [4]	Ratio EC50 [5]	EC50 [6] [nM]	EC50 [7] [nM]	Ratio EC50 [8]	EC50 [9] [nM]	Ratio EC50 [10]	CC50 [11] [nM]
Cc1cc(C)cc(S(=O)(=O)c2c(C(=O)NCC(=O)NC(C)c3ccccc3)[nH]c3ccc(Cl)cc23)c1 (racemic)	76	0.6	> 49000	350	>48978	> 29400	210	2703	1620	127	29400
Cc1cc(C)cc(S(=O)(=O)c2c(C(=O)NC(C)C(=O)NCc3ccco3)[nH]c3ccc(Cl)cc23)c1 (racemic)	27	0.6	> 40400	3	>7521	4510	1.9	4053	2430	45	24200
Cc1cc(C)cc(S(=O)(=O)c2c(C(=O)NC(C)C(=O)NCCc3cccs3)[nH]c3ccc(Cl)cc23)c1 (racemic)	129	0.6	52800	30	>16336	> 9800	18	>16336	> 9800	215	9500
Cc1cc(C)cc(S(=O)(=O)c2c(C(=O)NCC(=O)NCCc3cccs3)[nH]c3ccc(Cl)cc23)c1	321	3.8	9480	352	>941	> 3580	1340	>941	> 3580	84	35700
Cc1cc(C)cc(S(=O)(=O)c2c(C(=O)NCC(=O)N[C@@H](C)c3ccncc3)[nH]c3ccc(Cl)cc23)c1	2.5	0.7	–	–	–	4630	438	–	3050	–	–
Cc1cc(C)cc(S(=O)(=O)c2c(C(=O)NCc3cccc(F)c3F)[nH]c3ccc(Cl)cc23)c1	2	0.7	> 73000	1	>73046	> 51100	0.7	–	–	2.9	> 51100
Cc1cc(C)cc(S(=O)(=O)c2c(C(=O)Nc3cc(C#N)ccn3)[nH]c3ccc(Cl)cc23)c1	2.2	0.6	> 89600	1	>89622	> 53800	0.6	–	–	3.7	> 53800
Cc1cc(C)cc(S(=O)(=O)c2c(C(=O)NC(C)C(=O)NC(C)c3ccccc3)[nH]c3ccc(Cl)cc23)c1 (racemic)	167	0.6	> 36900	3.2	42149	24900	1.9	6427	3790	283	21700
Cc1cc(C)cc(S(=O)(=O)c2c(C(=O)NC(C)c3ccccc3F)[nH]c3ccc(Cl)cc23)c1 (racemic)	103	0.7	> 73600	1	>5656	3960	0.7	>1384	969	>147	> 51500
Cc1cc(C)cc(S(=O)(=O)c2c(C(=O)NC(C)C(=O)NC(C)c3ccncc3)[nH]c3ccc(Cl)cc23)c1 (racemic)	167	0.6	> 36500	12	>60805	> 36500	7.4	21488	12900	278	21900
Cc1cc(C)cc(S(=O)(=O)c2c(C(=O)NCC(=O)NCc3ccncc3)[nH]c3ccc(Cl)cc23)c1	20	0.2	> 245000	–	30430	6090	190	–	1400	100	> 48900
Cc1cc(C)cc(S(=O)(=O)c2c(C(=O)NC(C)C(=O)NC(C)c3ccccc3F)[nH]c3ccc(Cl)cc23)c1 (racemic)	108	0.6	> 25400	60	10790	6470	36	>25387	> 15200	180	15200
Cc1cc(C)cc(S(=O)(=O)c2c(C(=O)NC(C)c3cc(F)cc(F)c3)[nH]c3ccc(Cl)cc23)c1 (racemic)	716	0.6	> 82800	2	>82843	> 49700	1.2	–	–	1198	> 49700
Cc1cc(C)cc(S(=O)(=O)c2c(C(=O)NCC(=O)NCCn3c(C)cnc3[N+](=O)[O-])[nH]c3ccc(Cl)cc23)c1	17	0.2	144000	1395	23285	4680	279	11605	2320	85	24500
Cc1cc(C)cc(S(=O)(=O)c2c(C(=O)NC(c3ccc(Cl)cc3)C3CC3)[nH]c3ccc(Cl)cc23)c1 (racemic)	–	133	> 359	–	–	–	–	–	–	–	> 47400
Cc1cc(C)cc(S(=O)(=O)c2c(C(=O)NC(C)C(=O)NCc3ccccc3F)[nH]c3ccc(Cl)cc23)c1 (racemic)	93	0.6	23300	43	>38775	> 23300	26	7067	4240	155	23300
Cc1cc(C)cc(S(=O)(=O)c2c(C(=O)NCC(=O)NC(C)c3ccncc3)[nH]c3ccc(Cl)cc23)c1 (racemic)	0.6	0.6	> 78400	64	22227	13300	38	1017	610	1	47000
Cc1cn([C@H]2C[C@H](N=[N+]=[N-])[C@@H](CO)O2)c(=O)[nH]c1=O [ZIDOVUDINE]	6	3.7	> 8270	4.3	–	16	16	8.9	33	1.6	> 30600
Cc1ccnc2c1NC(=O)c1cccnc1N2C1CC1 [NEVIRAPINE]	> 3760	112	–	–	–	> 3760	> 3760	–	> 3760	–	> 18800
Cc1cc(C)cc(S(=O)(=O)c2c(C(=O)NCC(=O)N[C@H](C)c3ccncc3)[nH]c3ccc(Cl)cc23)c1	5.71	0.7	–	–	–	12200	152	–	3270	–	–
Cc1cc(C)cc(S(=O)(=O)c2c(C(=O)NC(CF)c3ccccc3)[nH]c3ccc(Cl)cc23)c1 (racemic)	82	0.7	> 70300	1	39030	27300	0.7	–	–	117	49200
Cc1cc(C)cc(S(=O)(=O)c2c(C(=O)NCC(=O)NCc3ccccc3F)[nH]c3ccc(Cl)cc23)c1	1.3	0.6	> 78900	1894	>72248	> 47300	1330	10258	6160	1.9	> 47300
COc1cccc(F)c1CNC(=O)c1[nH]c2ccc(Cl)cc2c1S(=O)(=O)c1cc(C)cc(C)c1	399	0.6	> 83200	1	46243	27700	0.6	–	–	665	> 49900
